Compounds with a hit are over-represented: about 12% of the library has one in this group of screens.
PKD1 kinase inh: inhibitors of human PKD1 kinase, biochemical, fluorescence polarization; inhibition, % (concentration not given with the values); 0.056% of 200,000 active; PKD1 kinase fluorescence polarization assay; Serine/threonine-protein kinase D1 (Homo sapiens), Q15139
Target sequence (Q15139 whole entry, looked up): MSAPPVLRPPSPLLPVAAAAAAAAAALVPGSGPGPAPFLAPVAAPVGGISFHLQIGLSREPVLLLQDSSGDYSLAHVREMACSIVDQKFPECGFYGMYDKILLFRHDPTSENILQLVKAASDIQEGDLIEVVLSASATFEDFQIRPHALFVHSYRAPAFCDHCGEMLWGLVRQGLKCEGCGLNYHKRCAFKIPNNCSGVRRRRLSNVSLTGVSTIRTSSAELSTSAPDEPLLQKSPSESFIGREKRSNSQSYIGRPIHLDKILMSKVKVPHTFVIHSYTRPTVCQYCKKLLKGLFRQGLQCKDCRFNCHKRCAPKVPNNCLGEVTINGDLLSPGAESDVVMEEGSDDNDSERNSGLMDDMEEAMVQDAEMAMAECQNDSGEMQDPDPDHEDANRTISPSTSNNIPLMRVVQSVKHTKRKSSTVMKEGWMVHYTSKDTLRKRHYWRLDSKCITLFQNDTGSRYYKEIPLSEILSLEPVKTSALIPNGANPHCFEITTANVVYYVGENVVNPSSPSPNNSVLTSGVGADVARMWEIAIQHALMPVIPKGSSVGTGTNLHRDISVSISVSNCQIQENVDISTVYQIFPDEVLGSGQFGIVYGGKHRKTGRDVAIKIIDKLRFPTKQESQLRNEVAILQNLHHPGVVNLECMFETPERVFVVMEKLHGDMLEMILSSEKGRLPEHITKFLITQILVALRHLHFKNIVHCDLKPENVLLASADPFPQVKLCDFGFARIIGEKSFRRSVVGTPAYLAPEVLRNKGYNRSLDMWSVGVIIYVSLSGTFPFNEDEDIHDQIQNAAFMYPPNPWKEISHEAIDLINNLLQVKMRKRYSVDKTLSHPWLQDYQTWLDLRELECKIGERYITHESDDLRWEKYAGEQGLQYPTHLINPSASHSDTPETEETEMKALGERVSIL
Rad51 HR inh: human RAD51 strand exchange inhibitors, primary screen, biochemical, fluorescence. DNA repair protein RAD51 homolog 1 (Homo sapiens), Q06609. hRad51 DNA strand exchange, fluorescence dequenching. inhibition, % at 10 µM. 0.085% of 200,000 active. AID 1385, 2008;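 active = inhibition above 40% at the single screening dose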;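 note: 0% = DMSO control wells and 100% = blanks with heterologous ssDNA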
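Read-out basis: percent inhibition relative to plate controls and blanks / Assay system: human Rad51 nucleoprotein filaments preassembled on unlabelled ssDNA / Timing: filaments 15 min 37 °C, then compound 30 min / Control set: per-plate controls and blanks / Technique: fluorescence dequenching at 485/520 nm / Compound: 10 µM final, single point / Also added: Fluorescein- and BHQ1-tagged 47-mer duplex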
CHOP inhibitor: inhibitors of CHOP promoter induction, primary screen, cell-based, unfolded protein response, luciferase reporter; 3.8% of 220,000 active; inhibition, % at 10 µM; CHO-K1 CHOP-promoter luciferase, tunicamycin-induced, 15-18 h;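 active = compounds that reduced the stress-induced luciferase reporter signal by more than about 70% of percent inhibition, limit read from the data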;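 note: 0% = tunicamycin plus vehicle and 100% = wells without tunicamycin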
Arbovirus anti: antivirals against arbovirus infection, primary screen, cell-based, full library, 10K replicate subset; arbovirus infection cell-based antiviral screen; inhibition, % at 10 µM; 0.37% of 200,000 active; in the data active = inhibition above about 30%
Wee1 degr inh: Wee1 degradation inhibitors, primary screen, cell-based, HeLa, Wee1K328M-luciferase, luminescence | HeLa Luc-Wee1K328M stability; 100% = proteasome inhibitor MG132 effect | reporter increase, % at 5 µM | 1.2% of 220,000 active;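 active = activation above the mean of all tested compounds plus 3 SD, set per screening run, cut at about 8.8% in these data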;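 note: cells exposed to compound for 20 h before luminescence read; 0% = DMSO alone and 100% = MG132 at 30 µM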
Lmaj promast: Leishmania major promastigote growth inhibition, primary screen. Leishmania major promastigotes, resazurin fluorescence viability. inhibition, % at 10 µM. 9% of 200,000 active. AID 1063, 2008;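 note: promastigotes grown with compound for 44 hours at 28 °C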
Starred values were filed as active, the others as inactive; nt = no result shown. Cut-off read from the data, not from the text of the source, unless noted: active = inhibition above about 50%; inactive = the rest.

SMILES | PKD1 kinase inh | Rad51 HR inh | CHOP inhibitor | Arbovirus anti | Wee1 degr inh | Lmaj promast
O=C(CSC1=NCCN1)NC(c1ccccc1)c1ccccc1 | -9 | -1 | 31 | -9 | 3 | 94*
O=C(O)CCCn1cc(NC(=O)c2cc(F)c(F)cc2Cl)cn1 | 0 | 4 | -4 | 2 | 1 | 2
O=C1OCC2=C1C(c1ccccc1)CC(=O)N2c1ccccc1 (stereo unspecified) | 9 | 51* | 2 | 4 | 6 | 5
CC(=O)/C=C1/C(=O)Nc2ccccc21 | 11 | 19 | 4 | -6 | -2 | 94*
CC(=O)Nc1ccc(N2C(C(C)=O)=NN(c3ccc(Cl)cc3)C2c2sccc2C)cc1 (stereo unspecified) | -7 | 7 | 62 | -5 | -2 | 21
CC(C)(C)C1CCc2c(C(=O)NNC(=O)CCCC(=O)O)csc2C1 (stereo unspecified) | -5 | 6 | 7 | 4 | -1 | -5
O=C(CSc1nc2ccccc2s1)NC1CCS(=O)(=O)C1 (stereo unspecified) | 5 | 5 | 15 | 2 | 11* | -3
Cc1ccc(Nc2nc(CSc3nnc(-c4ccc(F)cc4)n3C)cs2)cc1 | -4 | -13 | -2 | 12 | 2 | 81*
CNC(=O)Nc1ccc2nc(C)oc2c1 | nt | 6 | 21 | nt | 3 | nt
COc1ccccc1NC(=O)CN1CCN(C2c3ccccc3-c3ccccc32)CC1 | -13 | -5 | 18 | -20 | 1 | 58*
CCCCn1nnc(NC(=O)c2ccc([N+](=O)[O-])cc2Cl)n1 | nt | 2 | 14 | nt | 4 | nt
COc1ccccc1NC(=O)c1cccc(NC(=O)c2ccco2)c1 | -3 | 3 | 16 | -7 | 2 | 88*
O=C(CC1NCCNC1=O)NC1Cc2ccccc2C1 (stereo unspecified) | nt | 7 | -1 | nt | 0 | nt
COc1ccc(-n2nc(C(=O)c3cccs3)cc(-c3nc4ccccc4[nH]3)c2=N)cc1 | -3 | nt | 69 | -37 | 1 | 99*
Cc1ccc2[nH]c(C)c(/C=N/Nc3nc4ccccc4s3)c2c1 | 1 | 4 | 78* | -22 | -3 | 3
COc1ccc(CSc2nc(C)[nH]c2[N+](=O)[O-])cc1[N+](=O)[O-] | nt | 20 | 5 | nt | -4 | nt
COc1ccccc1/C=C/C(=O)c1cc(Br)ccc1OC(=O)c1ccco1 | 6 | nt | nt | nt | 13* | 60*
COc1ccc(C(=O)C2CCCN(Cc3cccn3-c3cccnc3)C2)cc1OC (stereo unspecified) | 10 | nt | -13 | 8 | 3 | 8
CC(C(=O)Nc1cccc(S(=O)(=O)N2CCOCC2)c1)N1CCN(c2ccc(F)cc2)CC1 (stereo unspecified) | -6 | 30 | -6 | -4 | 2 | -6
Cc1ccc(Cl)cc1NC(=O)COC(=O)c1ccccc1O | nt | 14 | 8 | nt | 0 | nt
CC(=O)c1c(C)[nH]c(C(=O)N2CCCCCC2)c1C | -7 | 1 | 15 | 6 | 8.9* | -3
COc1ccc(NC(=O)CC2C(=O)N(Cc3ccccc3)C(=S)N2CCN2CCOCC2)cc1 (stereo unspecified) | -4 | 6 | 5 | 0 | -2 | 98*
Cc1ccc(C2C3=C(CC(C)(C)CC3=O)NC3=C2C(=O)c2ccccc23)cc1 (stereo unspecified) | 5 | nt | 38 | -6 | -2 | 36
CCOc1cc(NC(=S)NCCCN2CCOCC2)c(OCC)cc1NC(=O)C1CCCCC1 | -2 | 2 | 25 | 3 | 0 | -1
CCCn1c(N)c(C(=S)NC(=O)C2CC2)c(=O)n(C)c1=O | -10 | nt | -21 | 5 | 3 | 21
SMILES | PKD1 kinase inh | Rad51 HR inh | CHOP inhibitor | Arbovirus anti | Wee1 degr inh | Lmaj promast
COc1cc(C(=O)Nc2ccc(S(=O)(=O)N3CCCCC3C)cc2)cc(OC)c1OC (stereo unspecified) | 1 | 2 | 15 | -8 | -2 | 20
CCOC(=O)c1nc(Nc2ccc(N3CCC(C)CC3)cc2)c2ccccc2n1 | 0 | nt | -19 | 13 | 1 | 53*
O=C(Nc1ccc(F)cc1)OCCOc1ccc([N+](=O)[O-])cc1 | nt | 9 | 9 | nt | -3 | nt
CC1(C)CC(=O)C(N=Nc2ccc(C(F)(F)F)cc2[N+](=O)[O-])=C(O)C1 | nt | 1 | 16 | nt | 1 | nt
CCOC(=O)Cc1nnc(NC(=O)CSc2nnc3c(n2)[nH]c2ccccc23)s1 | -9 | 7 | 24 | 5 | 1 | -1
Cc1nn(Cc2ccccc2)c(C)c1NC(=O)CSc1nc2c(c(C(F)(F)F)n1)CCc1ccccc1-2 | 1 | -5 | 32 | 26 | -1 | 68*
O=C(N/N=C/c1c(O)n(-c2ccccc2Cl)c(=O)c2ccccc12)c1cccnc1 | 5 | -26 | 8 | 36* | 0 | -6
COc1cc(OC)c(NC(=O)c2c(-c3ccccc3)noc2C)cc1Cl | -6 | 1 | -3 | -5 | 0 | 94*
Cc1nc(NC(=O)c2csc3ccccc23)sc1C | 4 | 2 | 37 | -5 | 2 | 60*
Cc1cc(C(=O)N/N=C/c2cc(N=Nc3ccccc3)ccc2O)n[nH]1 | 2 | 0 | 89* | -25 | 5 | 99*
COc1ccccc1-c1nnc(SCC(=O)N2CCC(C)CC2)o1 | -5 | 10 | 17 | 4 | -2 | -4
CN(C)C(=O)CSc1nc(-c2ccccc2)nc2c1CCCC2 | -2 | -8 | 14 | -15 | -2 | 9
O=C(NCCCN1CCOCC1)C(Sc1ccccc1)c1ccccc1 (stereo unspecified) | 3 | -4 | 13 | 5 | -2 | 91*
O=c1[nH]c(SCc2nc3c(cnn3-c3ccccc3)c(=O)[nH]2)nc2ccccc12 | -7 | 9 | 29 | 10 | -3 | 0
CCOC(=O)N1CCN(C(=O)CN(C2CCCCC2)S(=O)(=O)c2ccc(C)cc2)CC1 | -5 | -5 | 10 | 9 | 0 | 34
CCOc1ccc(NC(=O)CCCc2cc(-c3ccc(OCC)cc3)on2)cc1 | -11 | -3 | 83* | -2 | -1 | -5
CCCOC(=O)c1ccc(-c2c(C)noc2-c2ccc(OC)cc2O)o1 | -9 | -9 | 93* | 10 | 0 | 56*
COc1ccccc1N(Cc1ccccc1)S(=O)(=O)c1cccc(C(=O)Nc2ccc(C(C)=O)cc2)c1 | -6 | 3 | 1 | -5 | -2 | 75*
